Assay results from ChEMBL document CHEMBL1123888, “Aldosterone antagonists. 2. Synthesis and biological activities of 11,12-dehydropregnane derivatives” (J Med Chem, 1987).
Values belong to the compound of their own block, whether it stands above or below them. The source made the active and inactive calls. The rule behind the calls is not given here.

Legend:
[1] = molecular target: T1, Mineralocorticoid receptor (Rattus norvegicus) (UniProt P22199); assay: Antagonist activity against Mineralocorticoid receptor after oral administration in Male Sprague Dawley rats; (-) = negative; type: functional, organism-based
T1 sequence (whole entry): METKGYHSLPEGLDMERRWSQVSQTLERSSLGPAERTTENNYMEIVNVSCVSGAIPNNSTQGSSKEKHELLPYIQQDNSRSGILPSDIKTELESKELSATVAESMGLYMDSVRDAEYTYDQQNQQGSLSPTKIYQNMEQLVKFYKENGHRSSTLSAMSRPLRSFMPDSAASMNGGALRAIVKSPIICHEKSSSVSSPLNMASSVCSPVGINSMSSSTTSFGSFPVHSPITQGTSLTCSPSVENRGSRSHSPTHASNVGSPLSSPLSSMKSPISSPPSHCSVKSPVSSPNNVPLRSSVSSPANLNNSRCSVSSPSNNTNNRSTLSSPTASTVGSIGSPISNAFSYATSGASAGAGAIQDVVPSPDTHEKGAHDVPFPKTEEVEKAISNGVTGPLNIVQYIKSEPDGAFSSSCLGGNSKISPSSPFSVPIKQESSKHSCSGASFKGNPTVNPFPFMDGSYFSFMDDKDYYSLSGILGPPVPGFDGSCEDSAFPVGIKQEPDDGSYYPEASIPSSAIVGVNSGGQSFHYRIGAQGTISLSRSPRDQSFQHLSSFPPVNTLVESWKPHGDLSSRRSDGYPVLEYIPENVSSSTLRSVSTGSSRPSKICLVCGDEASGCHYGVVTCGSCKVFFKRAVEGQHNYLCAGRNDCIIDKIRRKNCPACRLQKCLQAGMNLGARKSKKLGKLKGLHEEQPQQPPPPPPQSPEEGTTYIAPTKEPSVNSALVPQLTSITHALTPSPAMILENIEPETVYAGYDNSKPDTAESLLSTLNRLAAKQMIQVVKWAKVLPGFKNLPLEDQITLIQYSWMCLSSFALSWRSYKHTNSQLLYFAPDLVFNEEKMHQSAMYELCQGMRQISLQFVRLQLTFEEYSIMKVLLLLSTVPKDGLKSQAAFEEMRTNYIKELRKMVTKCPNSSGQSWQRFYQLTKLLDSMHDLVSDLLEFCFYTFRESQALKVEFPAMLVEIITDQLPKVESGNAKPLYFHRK
Procedure, shortened: (§1)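 Male rats were bilaterally adrenalectomized (bioassay modified from Kagawa). Ald (1 µg/kg) was given sc, immediately followed by test compound in sesame oil sc or orally. Urine was collected from 2 to 6 h after steroid. Potency came from the urinary Na/K ratio of sample versus control, with 95% confidence limits.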

[2] = molecular target: T2, Progesterone receptor (Rattus norvegicus) (UniProt Q63449); assay: Relative binding affinity against progesterone receptor determined in rat […] cytosol using [3H]DHT as ligand
T2 sequence (whole entry): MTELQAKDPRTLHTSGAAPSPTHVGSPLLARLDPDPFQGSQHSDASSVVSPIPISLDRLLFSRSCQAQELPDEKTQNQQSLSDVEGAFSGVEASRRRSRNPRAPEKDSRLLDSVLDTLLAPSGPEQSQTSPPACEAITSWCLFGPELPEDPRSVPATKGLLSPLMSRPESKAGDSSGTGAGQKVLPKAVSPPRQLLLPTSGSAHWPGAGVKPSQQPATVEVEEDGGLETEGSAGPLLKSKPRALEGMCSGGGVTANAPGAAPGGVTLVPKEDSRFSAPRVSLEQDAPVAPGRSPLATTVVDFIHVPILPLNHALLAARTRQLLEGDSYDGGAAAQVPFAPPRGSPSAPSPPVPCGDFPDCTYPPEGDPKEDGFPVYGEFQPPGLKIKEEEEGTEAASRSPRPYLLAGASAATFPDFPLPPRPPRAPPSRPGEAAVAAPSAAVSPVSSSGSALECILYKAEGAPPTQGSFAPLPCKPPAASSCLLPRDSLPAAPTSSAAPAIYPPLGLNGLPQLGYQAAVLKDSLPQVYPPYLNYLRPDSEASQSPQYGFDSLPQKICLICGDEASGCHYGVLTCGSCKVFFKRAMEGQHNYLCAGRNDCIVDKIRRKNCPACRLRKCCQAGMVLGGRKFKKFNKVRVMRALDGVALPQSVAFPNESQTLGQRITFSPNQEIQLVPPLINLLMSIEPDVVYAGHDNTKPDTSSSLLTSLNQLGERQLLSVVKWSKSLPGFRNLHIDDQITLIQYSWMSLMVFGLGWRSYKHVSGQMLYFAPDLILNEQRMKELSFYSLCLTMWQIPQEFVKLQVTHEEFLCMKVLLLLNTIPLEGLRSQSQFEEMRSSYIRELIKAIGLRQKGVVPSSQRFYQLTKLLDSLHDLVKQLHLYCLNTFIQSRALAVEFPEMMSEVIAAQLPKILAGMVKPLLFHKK

[3] = molecular target: T1, Mineralocorticoid receptor (Rattus norvegicus); assay: Relative binding affinity to the rat mineralocorticoid receptor determined in rat renal cytosol using [3]Ald as ligand
Procedure, shortened: (§2)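 Renal cytosol came from male Sprague-Dawley rats (4-8 weeks) adrenalectomized bilaterally 1 or 2 days earlier. It was incubated with various competitor concentrations and about 1 nM [3H]Ald for 42-48 h at 0 °C or 100-120 min at 25 °C. Bound and free steroid were separated by DCC.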

[4] = molecular target: T1, Mineralocorticoid receptor (Rattus norvegicus); assay: Relative binding affinity against mineralocorticoid receptor determined in rat renal cytosol using [3]Ald as ligand; procedure, shortened: as §2
[5] = molecular target: T1, Mineralocorticoid receptor (Rattus norvegicus); assay: Antagonist activity against Mineralocorticoid receptor was determined after subcutaneous administration in Male Sprague Dawley rats; type: functional, organism-based; procedure, shortened: as §1
[6] = molecular target: T1, Mineralocorticoid receptor (Rattus norvegicus); assay: Antagonist activity against Mineralocorticoid receptor after po administration in Male Sprague Dawley rats; (+) =positive; type: functional, organism-based; settings: filed as antagonist; procedure, shortened: as §1
[7] = molecular target: T1, Mineralocorticoid receptor (Rattus norvegicus); assay: Relative potency compared to Aldosterone;Range 4.3-23; type: functional
[8] = molecular target: T1, Mineralocorticoid receptor (Rattus norvegicus); assay: Antagonist activity against Mineralocorticoid receptor after subcutaneous administration in Male Sprague Dawley rats; (-) = negative; type: functional, organism-based; procedure, shortened: as §1
[9] = molecular target: T1, Mineralocorticoid receptor (Rattus norvegicus); assay: Agonist activity against Mineralocorticoid receptor after subcutaneous administration in Male Sprague Dawley rats; (+) =positive; type: functional, organism-based; settings: filed as agonist
[10] = molecular target: T1, Mineralocorticoid receptor (Rattus norvegicus); assay: Relative potency compared to Aldosterone;Range is 53-97; type: functional
[11] = molecular target: T1, Mineralocorticoid receptor (Rattus norvegicus); assay: In vivo relative Mineralocorticoid activity in Male Sprague-Dawley rats; type: functional, organism-based
[12] = molecular target: T1, Mineralocorticoid receptor (Rattus norvegicus); assay: Relative potency against mineralocorticoid receptor; type: functional; procedure, shortened: as §1
Rattus norvegicus = species: Rattus norvegicus; assay: Displacement of [3H]promegestone from progestin receptor of rat uterine cytosol at 0 degree Centigrade
Procedure, shortened: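 Uteri from estradiol-primed rats supplied the cytosol. It was incubated with various competitor concentrations and about 1 nM [3H]promegestone for 16-20 h at 0 °C. Bound and free steroid were separated by DCC. RBA (progesterone = 100%) = 100 × ratio of the 50%-inhibition concentrations of standard and competitor.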

[13] = molecular target: T1, Mineralocorticoid receptor (Rattus norvegicus); assay: Agonist activity against Mineralocorticoid receptor was determined after subcutaneous administration in Male Sprague Dawley rats; (+) =positive; type: functional, organism-based; settings: filed as agonist
[14] = molecular target: T1, Mineralocorticoid receptor (Rattus norvegicus); assay: Relative potency compared to Aldosterone;Range 14-224; type: functional
[15] = molecular target: T1, Mineralocorticoid receptor (Rattus norvegicus); assay: Relative potency ompared to Aldosterone;Range 4-187; type: functional
[16] = molecular target: T1, Mineralocorticoid receptor (Rattus norvegicus); assay: Relative potency compared to Aldosterone;Range is 72-216; type: functional
[17] = molecular target: T1, Mineralocorticoid receptor (Rattus norvegicus); assay: Agonist activity against Mineralocorticoid receptor after subcutaneous administration in Male Sprague Dawley rats; (-) = negative; type: functional, organism-based
[18] = molecular target: T1, Mineralocorticoid receptor (Rattus norvegicus); assay: Antagonist activity against Mineralocorticoid receptor after subcutaneous administration in Male Sprague Dawley rats; (+) =positive; type: functional, organism-based; settings: filed as antagonist; procedure, shortened: as §1
[19] = molecular target: T1, Mineralocorticoid receptor (Rattus norvegicus); assay: Relative anti-mineralocorticoid potency compared to Spironolactone after oral administration; type: functional, organism-based; procedure, shortened: as §1

Structure (SMILES): CC(=O)S[C@@H]1CC2=CC(=O)CCC2(C)C2C=CC3(C)C(CC[C@@]34CCC(=O)O4)C21 (some centres undefined)
RBA [2]: 14%
RBA [3]: 169%
Activity [8]: inactive
RBA [4]: 43%
Activity [9]: Agonist
Relative potency [10]: 53

Structure (SMILES): C[C@]12CCC(=O)C=C1CC[C@@H]1[C@@H]2[C@@H](O)C[C@]2(C=O)[C@@H](C(=O)CO)CC[C@@H]12
Relative activity [11]: 30
Relative potency [12]: 1

Structure (SMILES): CC12CCC(=O)C=C1C1CC1C1C2C=CC2(C)C1CC[C@@]21CCC(=O)O1 (some centres undefined)
RBA [3]: 30%
RBA (Rattus norvegicus): 56%
RBA [4]: 580%
Activity [5]: inactive
Activity [13]: Agonist
Relative potency [14]: 14

Structure (SMILES): CC12C=CC(=O)C=C1C1CC1C1C2C=CC2(C)C1CC[C@@]21CCC(=O)O1 (some centres undefined)
Relative potency [15]: 4
RBA [3]: 300%
RBA (Rattus norvegicus): 11%
Activity [8]: inactive
RBA [4]: 320%
Activity [9]: Agonist

Structure (SMILES): CC12CCC(=O)C=C1[C@H]1C[C@H]1C1C2C=CC2(C)C1CC[C@@]21CCC(=O)O1 (some centres undefined)
RBA [2]: 6.7%
RBA [3]: 110%
RBA [4]: 88%
Activity [17]: inactive
Activity [18]: Antagonist
Relative potency [19]: 1.48

Other lines, results leading:

Activity [1]: inactive
RBA [2]: 23%
RBA [3]: 350%
RBA [4]: 91%
Activity [5]: inactive
Activity [6]: Antagonist
Relative potency [7]: 4.3
Structure (SMILES): CC(=O)S[C@@H]1CC2=CC(=O)C=CC2(C)C2C=CC3(C)C(C4CC4[C@@]34CCC(=O)O4)C21 (some centres undefined)

RBA [2]: 19%
RBA [3]: 200%
RBA [4]: 160%
Activity [5]: inactive
Relative potency [16]: 72
Activity [13]: Agonist
Structure (SMILES): CC12C=CC(=O)C=C1C=CC1C2C=CC2(C)C1C1CC1[C@@]21CCC(=O)O1 (some centres undefined)
